Source: ChEMBL document CHEMBL4689842, “EUbOPEN Chemogenomics Library wave 1” (2021)

Tests used:
Assay type in all cases: toxicity, cell-based
[1] = test system: Fibroblast; assay: Incucyte cell viability with human fibroblast; conditions: 10 µM, compound concentration 10 uM; note: filed as whole numbers so only -1 and 0 and 1 occur
[2] = test system: HEK-293T; assay: Incucyte cell viability with HEK293T; conditions: human, 10 µM, compound concentration 10 uM; note: filed as whole numbers so only -1 and 0 and 1 occur
[3] = test system: HEK-293T; assay: Multiplex assay against HEK293T; conditions: human;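 for Population Tubulin-Different-Phenotype (%): share of the cells with healthy nuclei that show this phenotype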
In short: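 Cells stained live at seeding with Hoechst33342, BioTracker Green Microtubule Cytoskeleton Dye, MitoTracker Red and Annexin V Alexa Fluor 680 were imaged on a CQ1 microscope at 37°C and 5% CO2 after compound addition. Their classification by CellPathfinder machine-learning gating ran from Hoechst high-intensity objects versus normal cells, to healthy, pyknosed or fragmented nuclei among normal cells, to mitotic or apoptotic among pyknosed cells. Tubulin, mitochondrial-mass and membrane-permeability phenotypes are per cents of healthy-nucleus cells.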

[4] = 6 h, replicate number 1, timepoint 6 hours
[5] = 12 h, replicate number 1, timepoint 12 hours
[6] = 18 h, replicate number 1, timepoint 18 hours
[7] = 24 h, replicate number 1, timepoint 24 hours
[8] = 12 h, 1 µM, compound concentration 1 uM, replicate 1
[9] = 12 h, 1 µM, compound concentration 1 uM, replicate 2
[10] = 12 h, 10 µM, compound concentration 10 uM, replicate 1
[11] = 12 h, 10 µM, compound concentration 10 uM, replicate 2
[12] = 24 h, 1 µM, compound concentration 1 uM, replicate 1
[13] = 24 h, 1 µM, compound concentration 1 uM, replicate 2
[14] = 24 h, 10 µM, compound concentration 10 uM, replicate 1
[15] = 24 h, 10 µM, compound concentration 10 uM, replicate 2
[16] = 48 h, 1 µM, compound concentration 1 uM, replicate 1
[17] = 48 h, 1 µM, compound concentration 1 uM, replicate 2
[18] = 48 h, 10 µM, compound concentration 10 uM, replicate 1
[19] = 48 h, 10 µM, compound concentration 10 uM, replicate 2

## Cc1c(P(=S)(c2ccccc2)c2ccccc2)n2ccccc2[n+]1C/C=C/c1ccccc1.[Br-]
[1]; 0 h, replicate number 1, timepoint 0 hours
  Growth Rate: 0
[1]; [4]
  Growth Rate: 0
[1]; [5]
  Growth Rate: 0
[1]; [6]
  Growth Rate: 0
[1]; [7]
  Growth Rate: 0
[2]; 0 h, replicate number 2, timepoint 0 hours
  Growth Rate: 1
[2]; [4]
  Growth Rate: 0
[2]; [5]
  Growth Rate: 0
[2]; [6]
  Growth Rate: 0
[2]; [7]
  Growth Rate: 0
[3]; [8]
  Population Apoptotic (%): 65%
  Population Fragmented Nuclei (%): 12%
  Population Healthy Nuclei (%): 24%
  Population Hoechst High Intensity Objects (%): 17%
  Population Membrane Permeable-Phenotype (%): 6%
  Population Mitochondria Different-Phenotype (%): 93%
  Population Mitotic Cells (%): 34%
  Population Normal (%): 82%
  Population Pyknosed Nuclei (%): 62%
  Population Tubulin-Different-Phenotype (%): 83%
  Total Cell Count: 211
[3]; [9]
  Population Apoptotic (%): 86%
  Population Fragmented Nuclei (%): 6%
  Population Healthy Nuclei (%): 30%
  Population Hoechst High Intensity Objects (%): 5%
  Population Membrane Permeable-Phenotype (%): 0%
  Population Mitochondria Different-Phenotype (%): 87%
  Population Mitotic Cells (%): 13%
  Population Normal (%): 94%
  Population Tubulin-Different-Phenotype (%): 77%
  Total Cell Count: 138
[3]; [10]
  Population Apoptotic (%): 34%
  Population Fragmented Nuclei (%): 31%
  Population Healthy Nuclei (%): 2%
  Population Hoechst High Intensity Objects (%): 21%
  Population Membrane Permeable-Phenotype (%): 14%
  Population Mitochondria Different-Phenotype (%): 28%
  Population Mitotic Cells (%): 65%
  Population Normal (%): 78%
  Population Pyknosed Nuclei (%): 65%
  Population Tubulin-Different-Phenotype (%): 100%
  Total Cell Count: 398
[3]; [11]
  Population Apoptotic (%): 82%
  Population Fragmented Nuclei (%): 9%
  Population Healthy Nuclei (%): 6%
  Population Hoechst High Intensity Objects (%): 14%
  Population Membrane Permeable-Phenotype (%): 0%
  Population Mitochondria Different-Phenotype (%): 54%
  Population Mitotic Cells (%): 17%
  Population Normal (%): 85%
  Population Pyknosed Nuclei (%): 84%
  Population Tubulin-Different-Phenotype (%): 90%
  Total Cell Count: 192
[3]; [12]
  Population Apoptotic (%): 62%
  Population Fragmented Nuclei (%): 20%
  Population Healthy Nuclei (%): 18%
  Population Hoechst High Intensity Objects (%): 19%
  Population Membrane Permeable-Phenotype (%): 3%
  Population Mitochondria Different-Phenotype (%): 90%
  Population Mitotic Cells (%): 37%
  Population Normal (%): 80%
  Population Pyknosed Nuclei (%): 61%
  Population Tubulin-Different-Phenotype (%): 87%
  Total Cell Count: 217
[3]; [13]
  Population Apoptotic (%): 88%
  Population Fragmented Nuclei (%): 6%
  Population Healthy Nuclei (%): 41%
  Population Hoechst High Intensity Objects (%): 7%
  Population Membrane Permeable-Phenotype (%): 0%
  Population Mitochondria Different-Phenotype (%): 98%
  Population Mitotic Cells (%): 11%
  Population Normal (%): 92%
  Population Pyknosed Nuclei (%): 51%
  Population Tubulin-Different-Phenotype (%): 85%
  Total Cell Count: 147
[3]; [14]
  Population Apoptotic (%): 52%
  Population Fragmented Nuclei (%): 36%
  Population Healthy Nuclei (%): 0%
  Population Hoechst High Intensity Objects (%): 21%
  Population Membrane Permeable-Phenotype (%): 0%
  Population Mitochondria Different-Phenotype (%): 100%
  Population Mitotic Cells (%): 47%
  Population Normal (%): 78%
  Population Pyknosed Nuclei (%): 62%
  Total Cell Count: 389
[3]; [15]
  Population Apoptotic (%): 86%
  Population Fragmented Nuclei (%): 12%
  Population Healthy Nuclei (%): 14%
  Population Hoechst High Intensity Objects (%): 13%
  Population Membrane Permeable-Phenotype (%): 16%
  Population Mitochondria Different-Phenotype (%): 72%
  Population Mitotic Cells (%): 13%
  Population Normal (%): 86%
  Population Pyknosed Nuclei (%): 72%
  Population Tubulin-Different-Phenotype (%): 100%
  Total Cell Count: 195
[3]; [16]
  Population Apoptotic (%): 69%
  Population Fragmented Nuclei (%): 24%
  Population Healthy Nuclei (%): 1%
  Population Hoechst High Intensity Objects (%): 22%
  Population Membrane Permeable-Phenotype (%): 0%
  Population Mitochondria Different-Phenotype (%): 0%
  Population Mitotic Cells (%): 30%
  Population Normal (%): 77%
  Population Pyknosed Nuclei (%): 73%
  Population Tubulin-Different-Phenotype (%): 66%
  Total Cell Count: 209
[3]; [17]
  Population Apoptotic (%): 92%
  Population Fragmented Nuclei (%): 7%
  Population Healthy Nuclei (%): 57%
  Population Hoechst High Intensity Objects (%): 8%
  Population Membrane Permeable-Phenotype (%): 4%
  Population Mitochondria Different-Phenotype (%): 91%
  Population Mitotic Cells (%): 8%
  Population Normal (%): 91%
  Population Pyknosed Nuclei (%): 34%
  Population Tubulin-Different-Phenotype (%): 89%
  Total Cell Count: 157
[3]; [18]
  Population Apoptotic (%): 65%
  Population Fragmented Nuclei (%): 45%
  Population Healthy Nuclei (%): 1%
  Population Hoechst High Intensity Objects (%): 22%
  Population Membrane Permeable-Phenotype (%): 0%
  Population Mitochondria Different-Phenotype (%): 100%
  Population Mitotic Cells (%): 34%
  Population Normal (%): 77%
  Population Pyknosed Nuclei (%): 53%
  Total Cell Count: 379
[3]; [19]
  Population Apoptotic (%): 95%
  Population Fragmented Nuclei (%): 12%
  Population Healthy Nuclei (%): 27%
  Population Hoechst High Intensity Objects (%): 14%
  Population Membrane Permeable-Phenotype (%): 9%
  Population Mitochondria Different-Phenotype (%): 95%
  Population Mitotic Cells (%): 4%
  Population Normal (%): 85%
  Population Pyknosed Nuclei (%): 59%
  Population Tubulin-Different-Phenotype (%): 100%
  Total Cell Count: 175
